From ChEMBL document CHEMBL1629527, “In vitro antifungal activities of bis(alkylpyridinium)alkane compounds against pathogenic yeasts and molds” (Antimicrob Agents Chemother, 2010)

Key:
Cryptococcus neoformans [1] = assay: Antifungal activity against Cryptococcus neoformans after 24 to 72 hrs by broth microdilution method; assay type: functional
How it was run: (§1)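 Broth microdilution MIC per CLSI M27-A3 (yeasts) or M38-A2 (molds). RPMI 1640 with L-glutamine, without bicarbonate, buffered to pH 7.0 with 0.165 M MOPS. Final test range for the compounds was 0.175–87.5 μM. Incubation at 35°C with visual reading at 24–72 h. MIC was the lowest concentration giving 100% inhibition versus the growth control (azoles 50% or 100%, by organism). Each isolate was run in duplicate in two independent experiments.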

[2] = test system: Cryptococcus gattii species complex; assay: Antifungal activity against Cryptococcus gattii after 24 to 72 hrs by broth microdilution method; assay type: functional, Cryptococcus bacillisporus; how it was run: as §1
Candida tropicalis [3] = assay: Antifungal activity against Candida tropicalis after 48 to 72 hrs; assay type: functional
How it was run: (§2)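 MFC: after the MIC read, 30-μl aliquots from each well without visible growth were plated onto Sabouraud dextrose agar and incubated at 35°C. Reading was at 48–72 h for yeasts and up to 7 days for molds. MFC was the lowest concentration with no colonies.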

Candida parapsilosis [4] = assay: Antifungal activity against Candida parapsilosis after 48 to 72 hrs; assay type: functional; how it was run: as §2
Pichia kudriavzevii [5] = assay: Antifungal activity against Candida krusei after 48 to 72 hrs; assay type: functional; how it was run: as §2
Candida dubliniensis [6] = assay: Antifungal activity against Candida dubliniensis after 48 to 72 hrs; assay type: functional; how it was run: as §2
[7] = test system: Meyerozyma guilliermondii; assay: Antifungal activity against Candida guilliermondii after 48 to 72 hrs; assay type: functional; how it was run: as §2
[8] = test system: Cryptococcus gattii species complex; assay: Antifungal activity against Cryptococcus gattii after 48 to 72 hrs; assay type: functional, Cryptococcus bacillisporus; how it was run: as §2
[9] = Toxicity against human erythrocytes assessed as hemolysis; assay type: cell-based, Erythrocyte
Rhizopus arrhizus [10] = assay: Antifungal activity against Rhizopus oryzae 05-203111 after 48 to 72 hrs; assay type: functional
How it was run: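 After the broth microdilution MIC read, suspension from every well without visible growth was plated onto Sabouraud dextrose agar and incubated at 35°C, up to 7 days for molds. MFC was taken as the lowest drug concentration with no colonies.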

Candida tropicalis [11] = assay: Antifungal activity against Candida tropicalis after 24 to 72 hrs by broth microdilution method; assay type: functional; how it was run: as §1
Nakaseomyces glabratus [12] = assay: Antifungal activity against Candida glabrata after 24 to 72 hrs by broth microdilution method; assay type: functional; how it was run: as §1
Candida parapsilosis [13] = assay: Antifungal activity against Candida parapsilosis after 24 to 72 hrs by broth microdilution method; assay type: functional; conditions: Lodderomyces parapsilosis; how it was run: as §1
Pichia kudriavzevii [14] = assay: Antifungal activity against Candida krusei after 24 to 72 hrs by broth microdilution method; assay type: functional; how it was run: as §1
Candida dubliniensis [15] = assay: Antifungal activity against Candida dubliniensis after 24 to 72 hrs by broth microdilution method; assay type: functional; how it was run: as §1
Cryptococcus neoformans [16] = assay: Antifungal activity against Cryptococcus neoformans 05-202523 after 48 to 72 hrs; assay type: functional; how it was run: as §2
Exophiala spinifera = assay: Antifungal activity against Exophiala spinifera 03-200803 after 24 to 72 hrs by broth microdilution method; assay type: functional
How it was run: (§3)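 Mold isolates subcultured on potato dextrose agar, then tested by CLSI M38-A2 broth microdilution in RPMI 1640 (L-glutamine, no bicarbonate) buffered to pH 7.0 with 0.165 M MOPS. Compounds were dissolved in water and tested at a final 0.175–87.5 μM. Plates were incubated at 35°C. MIC was read visually as the lowest concentration giving 100% inhibition versus the growth control. Each isolate was run in duplicate in two independent experiments.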

Fusarium solani = assay: Antifungal activity against Fusarium solani 04-203102 after 24 to 72 hrs by broth microdilution method; assay type: functional; how it was run: as §3
[17] = Antifungal activity against Paecilomyces lilacinus 05-200601 after 24 to 72 hrs by broth microdilution method; assay type: functional; conditions: Purpureocillium lilacinum; how it was run: as §3
Rhizopus arrhizus [18] = assay: Antifungal activity against Rhizopus oryzae 05-203111 after 24 to 72 hrs by broth microdilution method; assay type: functional; how it was run: as §3
Aspergillus fumigatus [19] = assay: Antifungal activity against Aspergillus fumigatus 05-203114 after 24 to 72 hrs by broth microdilution method; assay type: functional; how it was run: as §1
Aspergillus flavus [20] = assay: Antifungal activity against Aspergillus flavus ATCC 204304 after 24 to 72 hrs by broth microdilution method; assay type: functional; how it was run: as §1
Aspergillus flavus [21] = assay: Antifungal activity against Aspergillus flavus 05-203758 after 24 to 72 hrs by broth microdilution method; assay type: functional; how it was run: as §1
Lomentospora prolificans = assay: Antifungal activity against Scedosporium prolificans 05-203060 after 24 to 72 hrs by broth microdilution method; assay type: functional; how it was run: as §3
Scedosporium apiospermum = assay: Antifungal activity against Scedosporium apiospermum 05-203100 after 24 to 72 hrs by broth microdilution method; assay type: functional; how it was run: as §3
Lichtheimia corymbifera = assay: Antifungal activity against Absidia corymbifera 04-200170 after 24 to 72 hrs by broth microdilution method; assay type: functional; how it was run: as §1
Aspergillus fumigatus [22] = assay: Antifungal activity against Aspergillus fumigatus ATCC 204305 after 24 to 72 hrs by broth microdilution method; assay type: functional; how it was run: as §1
[23] = test system: Cryptococcus gattii species complex; assay: Antifungal activity against Cryptococcus gattii 05-200122 after 24 to 72 hrs by broth microdilution method; assay type: functional, Cryptococcus bacillisporus; how it was run: as §1
Cryptococcus neoformans [24] = assay: Antifungal activity against Cryptococcus neoformans 05-202523 after 24 to 72 hrs by broth microdilution method; assay type: functional; how it was run: as §1
Cryptococcus neoformans [25] = assay: Antifungal activity against Cryptococcus neoformans ATCC 90112 after 24 to 72 hrs by broth microdilution method; assay type: functional; how it was run: as §1
Nakaseomyces glabratus [26] = assay: Antifungal activity against Candida glabrata 04-202345 after 24 to 72 hrs by broth microdilution method; assay type: functional; how it was run: as §1
Candida parapsilosis [27] = assay: Antifungal activity against Candida parapsilosis 04-202398 after 24 to 72 hrs by broth microdilution method; assay type: functional; conditions: Lodderomyces parapsilosis; how it was run: as §1
Candida parapsilosis [28] = assay: Antifungal activity against Candida parapsilosis ATCC 22019 after 24 to 72 hrs by broth microdilution method; assay type: functional; conditions: Lodderomyces parapsilosis; how it was run: as §1
Pichia kudriavzevii [29] = assay: Antifungal activity against Candida krusei ATCC 6258 after 24 to 72 hrs by broth microdilution method; assay type: functional; how it was run: as §1
Candida albicans [30] = assay: Antifungal activity against Candida albicans ATCC 10231 after 24 to 72 hrs by broth microdilution method; assay type: functional; how it was run: as §1
Candida albicans [31] = assay: Antifungal activity against Candida albicans ATCC 90028 after 24 to 72 hrs by broth microdilution method; assay type: functional; how it was run: as §1

**Q.** For `CCCCCc1cc[n+](CCCCCCCCCCCC[n+]2ccc(CCCCC)c(C)c2)cc1C.[Cl-].[Cl-]`, which MIC (Cryptococcus neoformans [1]) is on record?
**A.** 1.28 µg/mL

**Q.** And the MIC50 (Cryptococcus neoformans [1])?
**A.** 0.79 µg/mL

**Q.** And the MIC90 (Cryptococcus neoformans [1])?
**A.** 3.11 µg/mL

**Q.** What about the MIC [2] of the same compound?
**A.** 0.79 µg/mL

**Q.** And the MIC50 [2]?
**A.** 0.79 µg/mL

**Q.** And the MIC90 [2]?
**A.** 0.79 µg/mL

**Q.** What about the MFC50 (Candida tropicalis [3]) of the same compound?
**A.** 0.79 µg/mL

**Q.** What about the MFC90 (Candida tropicalis [3]) of the same compound?
**A.** 1.56 µg/mL

**Q.** And the MFC (Candida tropicalis [3]; Candida tropicalis)?
**A.** 0.39 µg/mL

**Q.** And the MFC50 (Candida parapsilosis [4])?
**A.** 49.5 µg/mL

**Q.** And the MFC90 (Candida parapsilosis [4])?
**A.** 49.5 µg/mL

**Q.** And the MFC (Candida parapsilosis [4]; Lodderomyces parapsilosis)?
**A.** 49.5 µg/mL

**Q.** What about the MFC50 (Pichia kudriavzevii [5]) of the same compound?
**A.** 6.22 µg/mL

**Q.** And the MFC90 (Pichia kudriavzevii [5])?
**A.** 6.22 µg/mL

**Q.** And the MFC (Pichia kudriavzevii [5]; Pichia kudriavzevii)?
**A.** 0.79 µg/mL

**Q.** And the MFC50 (Candida dubliniensis [6])?
**A.** 0.79 µg/mL

**Q.** What about the MFC90 (Candida dubliniensis [6]) of the same compound?
**A.** 1.56 µg/mL

**Q.** And the MFC (Candida dubliniensis [6]; Candida dubliniensis)?
**A.** 0.79 µg/mL

**Q.** And the MFC50 [7]?
**A.** 0.79 µg/mL

**Q.** And the MFC90 [7]?
**A.** 1.56 µg/mL

**Q.** And the MFC ([7]; Meyerozyma guilliermondii)?
**A.** 0.39 µg/mL

**Q.** And the MFC50 [8]?
**A.** 0.79 µg/mL

**Q.** And the MFC90 [8]?
**A.** 0.79 µg/mL

**Q.** And the MFC ([8]; Cryptococcus gattii species complex)?
**A.** 0.79 µg/mL

**Q.** What about the HC50 [9] of the same compound?
**A.** > 129 µM

**Q.** And the IC50 [9]?
**A.** > 48 µM

**Q.** What about the MFC (Rhizopus arrhizus [10]) of the same compound?
**A.** 6.3 µg/mL

**Q.** And the MIC (Candida tropicalis [11])?
**A.** 0.79 µg/mL

**Q.** What about the MIC50 (Candida tropicalis [11]) of the same compound?
**A.** 0.79 µg/mL

**Q.** And the MIC90 (Candida tropicalis [11])?
**A.** 0.79 µg/mL

**Q.** And the MIC (Nakaseomyces glabratus [12])?
**A.** 0.642 µg/mL

**Q.** What about the MIC50 (Nakaseomyces glabratus [12]) of the same compound?
**A.** 0.79 µg/mL

**Q.** What about the MIC90 (Nakaseomyces glabratus [12]) of the same compound?
**A.** 0.79 µg/mL

**Q.** And the MIC (Candida parapsilosis [13])?
**A.** 30.6 µg/mL

**Q.** And the MIC50 (Candida parapsilosis [13])?
**A.** 24.9 µg/mL

**Q.** What about the MIC90 (Candida parapsilosis [13]) of the same compound?
**A.** 49.5 µg/mL

**Q.** And the MIC (Pichia kudriavzevii [14])?
**A.** 3.12 µg/mL

**Q.** And the MIC50 (Pichia kudriavzevii [14])?
**A.** 3.11 µg/mL

**Q.** And the MIC90 (Pichia kudriavzevii [14])?
**A.** 6.22 µg/mL

**Q.** What about the MIC (Candida dubliniensis [15]) of the same compound?
**A.** 0.908 µg/mL

**Q.** What about the MIC50 (Candida dubliniensis [15]) of the same compound?
**A.** 0.79 µg/mL

**Q.** And the MIC90 (Candida dubliniensis [15])?
**A.** 0.79 µg/mL

**Q.** And the MFC (Cryptococcus neoformans [16])?
**A.** 25.3 µg/mL

**Q.** What about the MIC (Exophiala spinifera) of the same compound?
**A.** 0.79 µg/mL

**Q.** And the MIC (Fusarium solani)?
**A.** 12.7 µg/mL

**Q.** What about the MIC [17] of the same compound?
**A.** > 50.7 µg/mL

**Q.** What about the MIC (Rhizopus arrhizus [18]) of the same compound?
**A.** 1.58 µg/mL

**Q.** And the MIC (Aspergillus fumigatus [19])?
**A.** 25.3 µg/mL

**Q.** And the MIC (Aspergillus flavus [20])?
**A.** 12.7 µg/mL

**Q.** And the MIC (Aspergillus flavus [21])?
**A.** 25.3 µg/mL

**Q.** And the MIC (Lomentospora prolificans)?
**A.** 1.58 µg/mL

**Q.** And the MIC (Scedosporium apiospermum)?
**A.** 6.3 µg/mL

**Q.** And the MIC (Lichtheimia corymbifera)?
**A.** 50.7 µg/mL

**Q.** What about the MIC (Aspergillus fumigatus [22]) of the same compound?
**A.** 25.3 µg/mL

**Q.** What about the MIC [23] of the same compound?
**A.** 0.79 µg/mL

**Q.** And the MIC (Cryptococcus neoformans [24])?
**A.** 12.7 µg/mL

**Q.** And the MIC (Cryptococcus neoformans [25])?
**A.** 0.79 µg/mL

**Q.** And the MIC (Nakaseomyces glabratus [26])?
**A.** 0.79 µg/mL

**Q.** What about the MIC (Candida parapsilosis [27]) of the same compound?
**A.** 25.3 µg/mL

**Q.** What about the MIC (Candida parapsilosis [28]) of the same compound?
**A.** 0.79 µg/mL

**Q.** And the MIC (Pichia kudriavzevii [29])?
**A.** 6.3 µg/mL

**Q.** What about the MIC (Candida albicans [30]) of the same compound?
**A.** 1.58 µg/mL

**Q.** And the MIC (Candida albicans [31])?
**A.** 1.58 µg/mL
